Bioassay records (PubChem BioAssay)
This is a sample that favours compounds with a hit; in the whole collection about 2.1% have one here.
GSK3A inh: blockers of GSK3A enzyme activity – biochemical, luminescence, cell-free homogeneous, HTS, primary screen; Glycogen synthase kinase-3 alpha (Homo sapiens), P49840; GSK-3 alpha kinase, ADP-Glo luminescence, 60 min; inhibition, % at 10 µM; hit rate 0.1% among 320,000;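 active = more than half of replicates show inhibition above 20%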;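 note: GST-tagged GSK-3 alpha with peptide substrate and 25 µM ATP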
STK33 kinase inh: inhibitors of purified STK33 kinase, primary screen, biochemical, ADP-Glo luminescence, homogeneous, cell-free. MBP phosphorylation. inhibition, % at 10 µM. hit rate 0.073% among 320,000. AID 2661, 2010;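 active = inhibition at or above 25%, using the most active replicate where run in duplicate; inactive = inhibition below 25%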
MEKK2 WT-MEK5: modulators of MEK5 binding to wildtype MEKK2, primary screen, biochemical, multiplex bead flow cytometry, Alexa488-MEK5; binding response (% of control), % at 10 µM; Mitogen-activated protein kinase kinase kinase 2 (Homo sapiens), Q9Y2U5; Alexa488-MEK5 binding to MEKK2 WT; actives lie on both sides; hit rate 1.1% among 290,000; in the data active = binding response below about 67% or above about 130%
GSK3B inh: human GSK3beta kinase inhibitors, primary screen, biochemical, cell-free homogeneous, HTS; Glycogen synthase kinase-3 beta (Homo sapiens), P49841; GST-GSK3beta kinase, ADP-Glo luminescence, 60 min; hits give low values; activity score (negative = inhibition), % at 10 µM; hit rate 0.038% among 300,000;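 active = more than half of replicate wells score below -50%, meaning over 50% inhibition versus plate controls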
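Test system: GST-fused GSK3beta enzyme, cell-free | Quantity: 1.6 ng GST-GSK3beta enzyme per well | Reagent: 25 µM ATP with peptide substrate | Schedule: 60 min enzyme reaction, room temperature | Signal: Luminescent ADP-Glo measurement of ADP formed | Read-out basis: Score relative to plate controls | Control set: DMSO and 20 µM GW8510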
MEKK3 PB1 HTS: modulators of MEKK3-MEK5 PB1 binding, primary screen, biochemical, wildtype MEKK3, multiplex bead flow cytometry, Alexa488-MEK5. Mitogen-activated protein kinase kinase kinase 3 (Homo sapiens), Q99759. bead-based flow cytometry, Alexa488-MEK5 binding to MEKK3; actives lie on both sides; 0 = blocked by unlabeled MEK5, 100 = vehicle. binding response (% of control), % at 10 µM. hit rate 1.4% among 290,000. AID 1529, 2009;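 active = binding response more than 3 SD above or below the average of its plate-row segment, actives on both sides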;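 note: Alexa488 bead fluorescence after subtracting the streptavidin-only scavenger bead signal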
Target sequence (Q99759 whole entry, looked up): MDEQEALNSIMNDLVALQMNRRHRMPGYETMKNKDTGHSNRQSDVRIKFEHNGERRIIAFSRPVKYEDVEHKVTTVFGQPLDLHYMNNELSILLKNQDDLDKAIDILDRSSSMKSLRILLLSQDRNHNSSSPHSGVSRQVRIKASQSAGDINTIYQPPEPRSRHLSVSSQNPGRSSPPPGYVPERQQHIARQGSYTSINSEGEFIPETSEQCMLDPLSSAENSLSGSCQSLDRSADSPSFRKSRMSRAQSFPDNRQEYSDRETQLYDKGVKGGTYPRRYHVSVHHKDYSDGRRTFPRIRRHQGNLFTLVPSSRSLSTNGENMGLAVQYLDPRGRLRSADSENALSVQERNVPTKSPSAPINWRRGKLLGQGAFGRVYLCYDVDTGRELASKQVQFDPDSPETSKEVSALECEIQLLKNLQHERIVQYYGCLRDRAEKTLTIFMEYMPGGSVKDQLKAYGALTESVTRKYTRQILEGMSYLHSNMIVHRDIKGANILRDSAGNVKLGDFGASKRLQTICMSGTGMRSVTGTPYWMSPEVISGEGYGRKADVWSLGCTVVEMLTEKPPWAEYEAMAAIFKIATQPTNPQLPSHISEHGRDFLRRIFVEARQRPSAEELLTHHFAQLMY
MEKK2 mut-MEK5: MEK5 binding signal on mutant MEKK2 PB1, primary screen, biochemical, multiplex bead flow cytometry, Alexa488-MEK5; Alexa488-MEK5 binding to MEKK2 mutant; percent response, % at 10 µM; hit rate 0.35% among 290,000; AID 1530, 2009; in the data active = percent response above about 24%, passing the limit was not always enough
MEKK2wt confirm: modulators of MEK5 binding to wildtype MEKK2, confirmation, biochemical, single concentration, multiplex bead flow cytometry. shares compounds with MEKK3 PB1 HTS. Alexa488-MEK5 binding to MEKK2 WT; actives lie on both sides. binding response (% of control), % at 10 µM. hit rate 2.4% among 5,900. AID 1892, 2009; in the data active = binding response below about 16% or above about 210%; inactive = in between
MEKK2mut-MEK5: mutant MEKK2 PB1-MEK5 binding signal retest – biochemical, single concentration, multiplex bead flow cytometry, confirmation; Alexa488-MEK5 binding to MEKK2 mutant; percent response, % at 10 µM; shares compounds with MEKK3 PB1 HTS; AID 1893, 2009; hit rate 2% among 5,900; in the data active = percent response mostly above about 71%, no sharp cut-off; inactive = mostly below about 38%;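 note: higher means compound restores mutant binding toward wildtype level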
MEKK3 confirm: MEKK3 wild-type PB1 binding to MEK5, inhibitors, confirmation, biochemical, bead multiplex flow cytometry, single concentration, wildtype | shares compounds with MEKK3 PB1 HTS | Alexa488-MEK5 binding to MEKK3; hits give low values | binding response (% of control), % at 10 µM | hit rate 1.8% among 5,900 | AID 1894, 2009;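 active = binding response below 72% of control, or above a set upper limit, though filed actives all read lower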;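 note: lower values mean stronger disruption of MEK5 binding to MEKK3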
Hits are given with their value; . = inactive; / = no result shown; [ ] = remark or other dose.

SMILES	GSK3A inh	STK33 kinase inh	MEKK2 WT-MEK5	GSK3B inh	MEKK3 PB1 HTS	MEKK2 mut-MEK5	MEKK2wt confirm	MEKK2mut-MEK5	MEKK3 confirm
Cc1cc(C)n(CC(=O)NNC(=O)CC(C)c2ccccc2)n1 (stereo not given)	.	.	/	/	/	/	/	/	/
CC/C(C)=N\Nc1nc(-c2cc3cc(OC)ccc3oc2=O)cs1	.	.	.	.	.	.	/	/	/
COC(=O)c1cc(OC)c(OC)cc1NC(=S)N1CCN(c2ccccc2)CC1	.	.	2.0[inhibitor]	.	1.0[inhibitor]	.	.	.	.
CCOC(=O)c1cccc(C2=CC(=O)C[C@H](c3ccc(OC)cc3)C2)c1	.	.	/	/	/	/	/	/	/
c1ccc(Cc2ccc(OCCCNC3CCCC3)cc2)cc1	.	.	138	.	.	.	.	.	.
C/C=C/C=N/NC(=O)CN(c1ccc(Br)cc1)S(=O)(=O)c1ccccc1	.	.	.	.	149	.	.	.	.
CN1CCN(c2nc(Nc3ccc(F)cc3)nc(Nc3ccc(F)cc3)n2)CC1	.	.	145.0	.	.	33.0	.	.	.
NS(=O)(=O)c1ccc(CCNC(=O)c2ccc(OCC3CCCO3)cc2)cc1 (stereo not given)	.	.	.	.	.	.	/	/	/
O=C(N/N=C/c1ccc2ncccc2c1)c1cc(-c2cccs2)nc2ccccc12	.	.	30[inhibitor]	.	35[inhibitor]	.	.	.	.
CNC(=O)N(C1=NCCCCC1)c1ccc(Br)cc1	.	.	.	.	129	.	.	.	.
O=C(O)C(C(O)c1ccccc1)[n+]1ccccc1 (stereo not given)	.	.	/	.	/	/	/	/	/
Cc1ccc(C(=O)COC(=O)c2c(C)cc(=O)oc2C)cc1[N+](=O)[O-]	.	.	.	.	160	.	.	.	.
CCN(CC(=O)NCc1ccc(Cl)cc1)C(=O)CSCC(=O)Nc1ccc(OC)cc1	.	.	/	.	/	/	/	/	/
CC[C@@]1(C(=O)OC)N[C@H](CN(C)S(=O)(=O)c2ccc(OC)cc2)[C@@H]2C(=O)N(C)C(=O)[C@@H]21	.	.	/	/	/	/	/	/	/
CCC1C(=O)NCCN1C(=O)c1ccc2nc(Cc3cccc(Cl)c3)oc2c1 (stereo not given)	.	.	.	.	.	.	/	/	/
N#C/C(=C\c1ccc(OCc2ccccc2)cc1)C(N)=O	.	.	.	.	131	.	.	.	.
CN(C)c1ccc(NS(=O)(=O)c2ccc(Cl)cc2)cc1	.	.	.	.	135	.	.	.	.
CCCn1ncc(CN2CCC(C(=O)Nc3cccc(-c4cccc(F)c4)c3)CC2)c1C	.	.	144.0	.	.	.	.	.	.
S=C(NCCCN1CCOCC1)N1CCN(c2nc(-c3ccccc3)cs2)CC1	.	.	.	.	.	.	/	/	/
Cc1ccc(C)c(C(C)NC(=O)c2ccccc2Br)c1 (stereo not given)	.	.	.	.	.	.	/	/	/
Cc1ccccc1NC(=O)c1c(C)nc(SCC(=O)OCc2ccccc2)c(C#N)c1-c1ccc(F)cc1	.	.	.	.	144.0	.	.	.	.
